Compounds with a hit are over-represented: about 0.85% of the library has one in this group of screens.
V1R ag counter: counter-screen for oxytocin receptor agonists: human V1a receptor agonists | P37288 | CHO-V1R cells, Fluo-8 calcium fluorescence, agonist mode; 0% DMSO, 100% 3 nM vasopressin | activation, % at 3 µM | 0.25% of 320,000 active | AID 2797;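 active = activation above the mean activation of all tested compounds plus 3 SD, per screening run, cut at about 20% in these data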;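 also: signal is peak over basal fluorescence ratio across a 100 second FLIPR read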
Target sequence (P37288 whole entry, looked up): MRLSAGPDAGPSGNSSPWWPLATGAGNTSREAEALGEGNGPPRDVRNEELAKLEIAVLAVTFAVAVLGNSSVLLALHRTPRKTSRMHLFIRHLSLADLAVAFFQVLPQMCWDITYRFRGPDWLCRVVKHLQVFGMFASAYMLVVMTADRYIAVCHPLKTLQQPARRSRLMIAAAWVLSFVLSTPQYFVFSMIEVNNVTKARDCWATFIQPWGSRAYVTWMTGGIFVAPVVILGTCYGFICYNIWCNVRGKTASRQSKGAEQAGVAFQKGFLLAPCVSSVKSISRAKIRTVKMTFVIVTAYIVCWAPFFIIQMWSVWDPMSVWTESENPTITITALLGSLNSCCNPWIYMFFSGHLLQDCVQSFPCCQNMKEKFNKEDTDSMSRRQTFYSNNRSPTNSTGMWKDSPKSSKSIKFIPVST
OXTR agonist: agonists of human oxytocin receptor; 0.32% of 320,000 active; activation, % at 3 µM; P30559; CHO-OTR cells, Fluo-8 calcium fluorescence; normalized: DMSO 0%, oxytocin 100%; AID 2435;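 active = activation above the mean of all tested compounds plus 3 SD, cutoff set per screening run, cut at about 20% in these data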;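 also: peak over basal fluorescence ratio from a 100 s FLIPR kinetic read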
OXTR potentiator: potentiators of human oxytocin receptor; P30559; CHO-OTR cells, Fluo-8 calcium fluorescence, potentiator mode; 0% = oxytocin EC15, 100% = EC100; activation, % at 3 µM; 0.061% of 320,000 active;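 active = activation above that plate's cutoff, the mean activation of tested compounds plus 3 SD, cut at about 6.6% in these data, passing the limit was not always enough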;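 also: 100% uses oxytocin at 75 nM as the full agonist control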
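Replication – single well per compound, singlicate · Assay system – CHO cell line stably expressing human OTR · Timing – 6 min pre-incubation, 100 s read · Measure – normalized max/min fluorescence ratio, % activation · Doses – 3.0 µM, one dose · Detection – Fluo-8 calcium dye fluorescence · Probe or stimulus – oxytocin near EC15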
CRFR2-BP ag: CRF-BP/CRF-R2 complex agonism; HEK293 CRF-R2/CRF-BP, calcium dye fluorescence (FLIPR); percent of saturating CRF peptide response; activation, % at 13.2 µM; 0.46% of 350,000 active; AID 588473;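 active = activation of at least 50%, plus an integration ratio under a set limit after plate pattern correction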;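 also: plate controls were neutral control wells without compound for no effect and CRF at EC100 for full effect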
TRPML3 agonist: activates the human TRPML3 channel. 0.29% of 220,000 active. HEK293 TRPML3-YFP, Fluo-8 calcium fluorescence; 100% = the carbachol control signal. Q8TDD5. activation, % at 3 µM;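 active = activation above its plate's cutoff, the mean activation of the plate's test wells plus 3 SD, cut at about 12% in these data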;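 also: 0% = DMSO only wells and 100% = carbachol wells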
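system = HEK293 cells stably carrying human TRPML3-YFP | doses = one concentration, 3 µM nominal, 0.3% DMSO | timing = dye loading 1 h 37 °C then 30 min ambient, 125 s read | detection = Fluo-8 calcium dye fluorescence, ex 470-495, em 515-575 nm | benchmarks = high control carbachol 87 µM, low control DMSO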
zfTRPN1 agonist: zebrafish TRPN1 (NompC) channel agonism. HEK293 zebrafish TRPN1-YFP, Fluo-8 calcium fluorescence; 100% = response to 87 µM carbachol. activation, % at 3 µM. 0.18% of 220,000 active;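 active = activation above its plate's cutoff, the mean activation of test wells on that plate plus 3 SD, cut at about 19% in these data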;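 also: 0% = DMSO alone and 100% = 87 µM carbachol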
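Control set: carbachol 87 µM as high control, DMSO as low control; system: HEK293 stable line with zebrafish TRPN1-YFP; read-out: % activation versus carbachol response; detection: intracellular calcium fluorescence with Fluo-8; doses: single test compound dose, 3 µM nominal, 0.3% DMSO; schedule: dye 1 h 37 °C plus 30 min RT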
OXTR pot cf: confirmation of human oxytocin receptor potentiators; shares compounds with OXTR potentiator; CHO-OTR cells, Fluo-8 calcium fluorescence, potentiation; scaled from low-dose to maximal oxytocin; activation, % at 3 µM; 180 tested, under 10 active; AID 434985;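 active = mean percent activation over triplicates above a cutoff set from solvent-only control plates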;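 also: compounds tested in the presence of an EC15 dose of oxytocin; 0% = EC15 oxytocin with DMSO and 100% = EC100 oxytocin with DMSO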
* marks the source's active call; other numbers are inactive results; . = not tested or not shown.

SMILES	V1R ag counter	OXTR agonist	OXTR potentiator	CRFR2-BP ag	TRPML3 agonist	zfTRPN1 agonist	OXTR pot cf
COc1cc2c(cc1OC)[C@H](C)N(C(=O)NCc1ccccc1)CC2	0	0	1	-3	.	.	.
C/C=C/c1ccc(OCC(=O)N(CCOC)c2c(N)n(CCCC)c(=O)[nH]c2=O)c(OC)c1	-1	-1	-17	-1	.	.	.
O=C(NCC(=O)N1CCN(S(=O)(=O)c2ccccc2F)CC1)c1ccc2c(c1)OCO2	0	-1	-4	-3	.	.	.
CCc1cc2c(-c3ccccc3)cc(=O)oc2cc1OC(C)C(=O)NCC1CCC(C(=O)O)CC1 (configuration not stated)	0	1	9.8*	-1	.	.	-2
Cn1c(=O)c2c(nc(NCCCO)n2Cc2cccc(Br)c2)n(C)c1=O	0	1	11*	-3	0	0	-6
CNC(=O)C[C@@H]1C(=O)N(CCc2ccccc2)CC1(C)C	.	.	.	0	.	.	.
CCOc1ccccc1N(CC(=O)N1CCN(Cc2ccccc2)CC1)S(=O)(=O)c1ccccc1	.	.	.	0	.	.	.
Cc1[nH]c(=O)[nH]c(=O)c1S(=O)(=O)NCC12CC3CC(CC(C3)C1)C2	1	2	11*	1	1	-1	-5
CC(C)CC1NC(=O)c2cc(Cl)ccc2-n2c1nc1cc(F)ccc1c2=O (configuration not stated)	-1	-3	15*	.	.	.	3
O=C1NC(Cc2ccc(O)cc2)c2nc3ccc(Br)cc3c(=O)n2-c2ccc(Cl)cc21 (configuration not stated)	1	2	-4	.	.	.	.
CN(C(=O)Cn1nnc(-c2ccccc2)n1)C1CCS(=O)(=O)C1 (configuration not stated)	-1	1	-4	-1	.	.	.
C=CCC[C@H](Cc1ccc(F)cc1)C(=O)OC[C@@H](Cc1c[nH]c2ccccc12)NC(=O)[C@@H](CC=C)CC(=O)N[C@@H](CO)Cc1ccccc1	-1	-1	-7	0	.	.	.
COc1cc(N)c(Cl)cc1C(=O)OCC(=O)N1CCCC1	0	0	-9	0	.	.	.
CCn1c(SCC(=O)Nc2nc(C)cs2)nnc1-c1cccnc1	0	0	11*	-1	1	0	-3
CCn1cc(C(=O)NCC(OC)OC)c(=O)c2cc(S(=O)(=O)N3CCOCC3)ccc21	1	1	13*	-1	.	.	-6
Cc1cn([C@H]2C[C@H](O)[C@@H](COS(=O)(=O)O)O2)c(=O)[nH]c1=O	1	2	14*	-4	.	.	0
O=S(=O)(c1ccc(S(=O)(=O)N2CCCC2)cc1)N1CCCCC1	1	1	-4	1	.	.	.
O=c1cnnc(N/N=C/c2ccc3c(c2)OCO3)[nH]1	-1	0	10*	-5	1	1	-4
CCCN(c1nc(C)cc(OC)n1)S(=O)(=O)c1ccccc1	-1	-2	13*	-1	1	-3	-4
Cc1ccn2cc(-c3ccc(O)c(O)c3)nc2c1	3	0	-4	0	.	.	.
COc1ccc(NS(=O)(=O)c2cccc(C(=O)N/N=C/c3cn(-c4ccccc4)nc3-c3ccc(OC)cc3)c2)cc1	1	1	8.9*	0	1	2	-3
CCN(CC(=O)NCc1cccs1)C(=O)c1cccc(S(=O)(=O)N(CC)c2ccccc2)c1	.	.	.	-1	.	.	.
CCOc1ccc(NC(=O)c2ccc3c(c2)N(Cc2ccc(F)cc2)C(=O)CS3=O)cc1 (configuration not stated)	-1	-1	12*	0	0	2	-3
O=C(/C=C/c1cccs1)Nc1ccncc1	-1	-1	13*	-2	1	1	2
CCOc1ccc(N(CC(=O)N2CCCC2)S(=O)(=O)c2ccc(F)cc2)cc1	0	1	-4	0	.	.	.
SMILES	V1R ag counter	OXTR agonist	OXTR potentiator	CRFR2-BP ag	TRPML3 agonist	zfTRPN1 agonist	OXTR pot cf
COc1cc(SC)ccc1C(=O)NCCCOC(C)C	0	0	11*	0	0	-1	-7
COc1ccc(Nc2nnc(-c3ccc(C)cc3)c3ccccc23)cc1C(=O)N1CCCCC1	8	-3	17*	-1	0	-2	5
Cc1ccc(NC(=O)COC(=O)CCC2CCCC2)c(Br)c1	-1	-2	-2	-1	.	.	.
Cc1cc(C)nc(/N=C(\N)Nc2ccc(S(=O)(=O)O)cc2)n1	.	.	.	-1	1	1	.
CN(C)c1nc(N)c2nccnc2n1	.	.	.	1	.	.	.
CC1(C)CC(=O)C2=C(C1)Nc1ccccc1S2	0	-2	-5	2	0	2	.
CCCCn1c(-c2ccoc2C)n[nH]c1=S	0	1	10*	-1	0	-1	-7
CC(=O)c1nn(-c2cccc(C)c2)cc1C(=O)c1cccc(Br)c1	0	-2	4	2	.	.	.
Cc1ccc(CNC(=O)C2CCC(=O)N2C2CCCCC2)cc1 (configuration not stated)	0	1	10*	1	0	0	-5
c1ccc(-c2noc(CSc3nc4ccccc4o3)n2)cc1	-2	-1	13*	4	0	-1	-6
CC(NC(=O)/C(C#N)=C/c1ccc(C(=O)O)cc1)c1ccccc1 (configuration not stated)	0	1	13*	1	.	.	3
Cc1ccc(C(=O)NNC(=O)c2ccc(S(=O)(=O)N3CCCCC3)cc2)cc1	1	1	2	2	.	.	.
CCCCc1ccc(NC(=O)N[C@H](C(=O)O)C(C)CC)cc1 (some centres not stated)	-1	-3	13*	-1	0	-1	1
CC(=O)c1sc(NC(=O)C=C(C)C)nc1C	0	0	9.1*	-3	0	1	-9
CCCCCC(=C/c1ccccc1)/C=N/Nc1ccc(S(=O)(=O)N2CCOCC2)cc1[N+](=O)[O-]	.	.	.	3	.	.	.
CSCC[C@H](NC(=O)[C@H](Cc1ccccc1)n1c(=O)[nH]c2ccccc2c1=O)C(=O)N1CCC(C(=O)O)CC1	0	1	1	-2	.	.	.
CC(Sc1ccc(Cl)cc1)C(=O)NCc1ccc2c(c1)OCO2 (configuration not stated)	0	-2	9.4*	-1	0	-1	0
CCOc1cc(/C=N/NC(=O)C(=O)NC2CC2)cc(Br)c1O	0	-1	16*	0	1	1	-6
COc1cc(OC)cc(C(=O)NCC(=O)N2CCN(S(=O)(=O)c3ccccc3F)CC2)c1	0	1	14*	-2	.	.	1
CC[C@H](C)[C@H](NC(=O)CNC(=O)COc1cc2c(c3oc(=O)cc(C)c13)CCC(C)(C)O2)C(=O)O	1	1	-8	-1	.	.	.

Screening data (PubChem)
